From ChEMBL document CHEMBL1132976, “Biarylcarbamoylindolines are novel and selective 5-HT(2C) receptor inverse agonists: identification of 5-methyl-1-[[2-[(2-methyl-3-pyridyl)oxy]- 5-pyridyl]carbamoyl]-6-trifluoromethylindoline (SB-243213) as a potential antidepressant/anxiolytic agent” (J Med Chem, 2000) come the findings set out here.

SMILES strings stand for the structures. pIC50, pKi: −log10 of the molar value. Active and inactive are the calls of the source. No cut-off for these calls is given here.

Test [1] addresses T1, 5-hydroxytryptamine receptor 2A (Homo sapiens, UniProt P28223). In words: Binding affinity towards human cloned 5-hydroxytryptamine receptor 2A in HEK293 cells, using [3H]ketanserin as radioligand. Format: cell-based. The procedure, abridged: (§1)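 Competition binding at human cloned receptors expressed in HEK 293 cells. Radioligands: [3H]ketanserin for 5-HT2A, [3H]5-HT for 5-HT2B, [3H]mesulergine for 5-HT2C. Values are pKi, given as the mean of at least two determinations, each within 0.2 log unit of the mean.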

For test [2], the target named is T2, 5-hydroxytryptamine receptor 2C (Homo sapiens, UniProt P28335).
T2 sequence (P28335 whole entry): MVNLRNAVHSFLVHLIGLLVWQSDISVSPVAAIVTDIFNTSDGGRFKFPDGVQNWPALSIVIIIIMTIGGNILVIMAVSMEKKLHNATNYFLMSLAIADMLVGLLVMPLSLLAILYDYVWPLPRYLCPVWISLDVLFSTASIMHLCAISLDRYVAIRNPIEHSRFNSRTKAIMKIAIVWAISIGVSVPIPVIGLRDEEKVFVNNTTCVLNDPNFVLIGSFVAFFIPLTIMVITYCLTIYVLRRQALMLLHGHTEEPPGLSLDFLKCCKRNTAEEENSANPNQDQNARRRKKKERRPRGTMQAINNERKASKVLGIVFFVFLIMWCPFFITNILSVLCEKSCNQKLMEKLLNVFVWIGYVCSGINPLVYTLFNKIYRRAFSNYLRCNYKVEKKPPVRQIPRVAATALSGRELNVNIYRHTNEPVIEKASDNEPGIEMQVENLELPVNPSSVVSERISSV
In words: Binding affinity towards human cloned 5-hydroxytryptamine receptor 2C in HEK293 cells, using [3H]mesulergine as radioligand. Type of test: cell-based. The procedure, abridged: as §1

The target of test [3] is T3, 5-hydroxytryptamine receptor 2B (Homo sapiens, UniProt P41595). In words: Displacement of [3H]5-HT from human 5-hydroxytryptamine 2B receptor expressed in HEK293 cells. Format: cell-based. The method, boiled down: as §1
In general terms: In a radioligand displacement assay an active substance lowers the binding of a labelled ligand.

Test [4] concerns the target T4, Cytochrome P450 1A2 (Homo sapiens, UniProt P05177).
T4 sequence (P05177 whole entry): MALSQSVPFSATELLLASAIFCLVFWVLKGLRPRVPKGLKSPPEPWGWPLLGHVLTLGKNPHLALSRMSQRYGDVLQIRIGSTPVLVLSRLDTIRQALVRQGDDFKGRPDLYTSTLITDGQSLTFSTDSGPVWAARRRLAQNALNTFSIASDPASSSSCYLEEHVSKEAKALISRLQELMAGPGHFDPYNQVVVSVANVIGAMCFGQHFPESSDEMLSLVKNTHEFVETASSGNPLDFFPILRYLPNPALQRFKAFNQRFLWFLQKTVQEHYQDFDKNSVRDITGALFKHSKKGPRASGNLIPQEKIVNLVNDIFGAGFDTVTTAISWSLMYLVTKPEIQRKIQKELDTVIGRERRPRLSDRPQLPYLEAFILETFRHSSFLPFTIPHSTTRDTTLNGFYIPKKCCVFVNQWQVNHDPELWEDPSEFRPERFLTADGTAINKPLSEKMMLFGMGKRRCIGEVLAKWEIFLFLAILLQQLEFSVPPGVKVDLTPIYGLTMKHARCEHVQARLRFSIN
In words: Inhibition of heterologously expressed human cytochrome P450 1A2. Type of test: ADME. The procedure, abridged: (§2)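 Heterologously expressed human CYP1A2 in an isoform-selective assay. Substrate: caffeine N3-demethylation at 500 µM, at the substrate Km.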

In test [5] the test system is Rattus norvegicus. In words: Dose required to reverse mCPP induced hypolocomotion in rats after oral administration. Type of test: functional. The procedure, abridged: (§3)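 Rat hypolocomotion model. The test compound was given orally, and mCPP was given at 7 mg/kg ip 30 min before the test. ID50 (mg/kg po) is the dose that reverses mCPP-induced hypolocomotion by 50%.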

Test [6] concerns the target T5, Serotonin 2 receptors; 5-HT2a & 5-HT2c (Homo sapiens) (UniProt P28223+P28335). Nature of the test: Selectivity index determined from binding affinities of 5-HT2C and 5-HT2A. Format: protein assay.
For test [7], the target named is T6, Serotonin receptor (2b and 2c) (Homo sapiens) (UniProt P41595+P28335). Nature of the test: Selectivity index determined from the binding affinities of 5-HT2C and 5-HT2B. Format: protein assay.
In test [8] the target is Cytochrome P450 2C19 (Homo sapiens, UniProt P33261). In words: Inhibition of heterologously expressed human cytochrome P450 2C19. Type of test: ADME.
Test [9] addresses T5, Serotonin 2 receptors; 5-HT2a & 5-HT2c (Homo sapiens). Nature of the test: Selectivity index for binding affinities for 5-HT2C and 5-HT2A receptors. Format: protein assay.
The target in test [10] is T6, Serotonin receptor (2b and 2c) (Homo sapiens). In words: Selectivity index for binding affinities for 5-HT2C and 5-HT2B receptors. Format: protein assay.
Test [11] deals with Rattus norvegicus. In words: Dose required to reverse mCPP induced hypolocomotion in rats after oral administration; NA=inactive. Format: functional, organism-based. The method, boiled down:
as §3

The target in test [12] is T3, 5-hydroxytryptamine receptor 2B. Nature of the test: Binding affinities towards human cloned 5-hydroxytryptamine 2B receptor in HEK293 cells using [3H]5-HT as radioligand. Format: cell-based. The procedure, abridged:
as §1

For test [13], the target named is Cytochrome P450 2C9 (Homo sapiens, UniProt P11712). Nature of the test: Inhibition of heterologously expressed human cytochrome P450 2C9. Type of test: ADME.
Test [14] addresses Cytochrome P450 2D6 (Homo sapiens, UniProt P10635). Nature of the test: Inhibition of heterologously expressed human cytochrome P450 2D6. Type of test: ADME.
The target of test [15] is Cytochrome P450 3A4 (Homo sapiens, UniProt P08684). In words: Inhibition of heterologously expressed human cytochrome P450 3A4. Type of test: ADME.
The target of test [16] is T4, Cytochrome P450 1A2. In words: Inhibition of heterologously expressed human cytochrome P450 1A2. Format: ADME. The procedure, abridged: as §2
In test [17] the test system is Rattus norvegicus. Nature of the test: Dose required to reverse mCPP induced hypolocomotion in rat after oral administration. Conditions: read-out: ID50 (the source's name). Type of test: functional. The method, boiled down: as §3
In test [18] the target is T1, 5-hydroxytryptamine receptor 2A. Nature of the test: Displacement of [3H]ketanserin from human 5-hydroxytryptamine 2A receptor expressed in HEK293 cells; compound is insoluble. Format: cell-based. The method, boiled down:
as §1

Test [19] addresses T7, 5-hydroxytryptamine receptor 2C (Homo sapiens) (UniProt P28335).
T7 sequence (whole entry): T2 sequence (P28335 whole entry)
Nature of the test: Displacement of [3H]mesulergine from human 5-hydroxytryptamine 2C receptor expressed in HEK293 cells; compound insoluble. Type of test: cell-based. The procedure, abridged: as §1

In test [20] the target is T3, 5-hydroxytryptamine receptor 2B. In words: Displacement of [3H]5-HT from human 5-hydroxytryptamine 2B receptor expressed in HEK293 cells; compound is insoluble. Format: cell-based. The method, boiled down: as §1
Test [21] has as its system Rattus norvegicus. In words: Dose required to reverse mCPP induced hypolocomotion in rats after oral administration; IA=inactive. Format: functional, organism-based. The procedure, abridged: as §3

Chain of Cytochrome P450 2C19 (P33261 whole entry): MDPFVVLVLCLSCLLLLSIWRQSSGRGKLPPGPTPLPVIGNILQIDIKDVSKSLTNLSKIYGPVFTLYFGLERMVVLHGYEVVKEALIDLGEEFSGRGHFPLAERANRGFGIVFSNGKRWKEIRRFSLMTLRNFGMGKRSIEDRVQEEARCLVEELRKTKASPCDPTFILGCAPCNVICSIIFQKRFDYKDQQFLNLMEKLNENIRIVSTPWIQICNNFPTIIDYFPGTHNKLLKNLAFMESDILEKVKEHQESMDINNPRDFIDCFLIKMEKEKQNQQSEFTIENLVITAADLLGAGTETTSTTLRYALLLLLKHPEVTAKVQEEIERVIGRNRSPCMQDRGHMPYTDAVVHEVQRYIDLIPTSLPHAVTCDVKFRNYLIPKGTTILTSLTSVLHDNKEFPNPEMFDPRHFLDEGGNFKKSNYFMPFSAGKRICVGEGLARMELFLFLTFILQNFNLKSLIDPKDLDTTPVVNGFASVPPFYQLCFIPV
T3 sequence (P41595 whole entry): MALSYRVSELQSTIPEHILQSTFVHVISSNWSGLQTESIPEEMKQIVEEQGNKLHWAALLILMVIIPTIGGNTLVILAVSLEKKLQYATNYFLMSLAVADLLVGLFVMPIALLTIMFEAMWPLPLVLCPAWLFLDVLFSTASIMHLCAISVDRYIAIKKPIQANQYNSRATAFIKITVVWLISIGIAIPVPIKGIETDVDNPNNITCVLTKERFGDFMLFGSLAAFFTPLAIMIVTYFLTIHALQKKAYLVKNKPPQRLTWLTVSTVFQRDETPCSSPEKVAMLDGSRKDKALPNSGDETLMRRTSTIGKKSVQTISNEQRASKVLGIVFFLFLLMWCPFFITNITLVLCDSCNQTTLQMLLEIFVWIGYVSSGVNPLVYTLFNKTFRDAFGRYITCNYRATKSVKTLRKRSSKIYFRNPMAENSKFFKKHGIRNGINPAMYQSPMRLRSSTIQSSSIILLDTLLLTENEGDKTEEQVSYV
T1 sequence (P28223 whole entry): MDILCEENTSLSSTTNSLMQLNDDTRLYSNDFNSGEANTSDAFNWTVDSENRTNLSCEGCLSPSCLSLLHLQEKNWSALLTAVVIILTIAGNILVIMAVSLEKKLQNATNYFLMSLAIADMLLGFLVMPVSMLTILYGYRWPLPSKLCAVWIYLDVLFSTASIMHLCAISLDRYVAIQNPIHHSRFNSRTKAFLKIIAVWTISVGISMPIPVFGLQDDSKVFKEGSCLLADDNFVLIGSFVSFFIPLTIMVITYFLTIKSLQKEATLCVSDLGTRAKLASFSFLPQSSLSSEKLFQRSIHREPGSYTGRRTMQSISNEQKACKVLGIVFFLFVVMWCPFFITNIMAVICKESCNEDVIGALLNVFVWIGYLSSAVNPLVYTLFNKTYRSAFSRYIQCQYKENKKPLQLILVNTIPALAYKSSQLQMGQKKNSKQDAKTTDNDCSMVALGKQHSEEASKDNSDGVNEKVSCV
T5 sequence (P28223 whole entry, looked up, one chain of several): as the sequence (P28223 whole entry) above
Chain of Cytochrome P450 2D6 (P10635 whole entry): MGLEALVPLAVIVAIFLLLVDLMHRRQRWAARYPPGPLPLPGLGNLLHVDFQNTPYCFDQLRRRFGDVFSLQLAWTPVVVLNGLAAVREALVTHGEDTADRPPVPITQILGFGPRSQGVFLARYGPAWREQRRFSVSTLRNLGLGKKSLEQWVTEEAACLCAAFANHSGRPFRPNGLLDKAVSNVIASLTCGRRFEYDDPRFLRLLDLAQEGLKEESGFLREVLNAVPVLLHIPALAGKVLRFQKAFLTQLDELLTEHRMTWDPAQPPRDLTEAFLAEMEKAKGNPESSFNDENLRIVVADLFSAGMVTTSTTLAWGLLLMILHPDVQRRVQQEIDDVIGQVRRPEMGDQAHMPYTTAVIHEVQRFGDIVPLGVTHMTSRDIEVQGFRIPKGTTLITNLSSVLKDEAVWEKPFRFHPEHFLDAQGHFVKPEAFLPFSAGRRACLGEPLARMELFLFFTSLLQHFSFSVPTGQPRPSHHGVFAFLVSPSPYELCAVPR
Chain of Cytochrome P450 2C9 (P11712 whole entry): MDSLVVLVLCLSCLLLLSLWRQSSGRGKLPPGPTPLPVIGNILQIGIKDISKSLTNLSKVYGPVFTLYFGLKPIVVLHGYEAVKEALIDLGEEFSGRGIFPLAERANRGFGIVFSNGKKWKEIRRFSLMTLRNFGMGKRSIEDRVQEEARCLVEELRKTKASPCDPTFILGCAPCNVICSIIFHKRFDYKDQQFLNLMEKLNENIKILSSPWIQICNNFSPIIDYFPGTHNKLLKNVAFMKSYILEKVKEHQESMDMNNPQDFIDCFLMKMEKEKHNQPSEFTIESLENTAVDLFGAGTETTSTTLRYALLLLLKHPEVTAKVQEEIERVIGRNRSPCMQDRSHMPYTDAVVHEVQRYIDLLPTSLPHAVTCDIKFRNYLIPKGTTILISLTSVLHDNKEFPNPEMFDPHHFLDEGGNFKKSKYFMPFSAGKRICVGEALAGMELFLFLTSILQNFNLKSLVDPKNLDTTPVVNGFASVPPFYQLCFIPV
Chain of Cytochrome P450 3A4 (P08684 whole entry): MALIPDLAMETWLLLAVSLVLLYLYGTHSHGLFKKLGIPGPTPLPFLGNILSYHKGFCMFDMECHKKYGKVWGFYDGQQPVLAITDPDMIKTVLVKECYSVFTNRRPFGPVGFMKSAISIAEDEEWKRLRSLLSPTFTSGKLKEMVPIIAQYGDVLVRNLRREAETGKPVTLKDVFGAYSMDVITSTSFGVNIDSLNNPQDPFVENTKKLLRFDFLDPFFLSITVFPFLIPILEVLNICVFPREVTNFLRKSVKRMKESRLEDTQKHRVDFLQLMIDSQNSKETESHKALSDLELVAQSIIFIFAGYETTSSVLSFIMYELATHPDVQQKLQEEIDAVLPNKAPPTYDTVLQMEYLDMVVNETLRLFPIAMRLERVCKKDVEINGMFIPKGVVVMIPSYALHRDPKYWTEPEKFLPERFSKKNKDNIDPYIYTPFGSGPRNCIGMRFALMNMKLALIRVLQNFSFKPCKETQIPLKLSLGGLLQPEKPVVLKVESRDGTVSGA

As to `COc1cc2c(cc1C(F)(F)F)N(C(=O)Nc1cncc(-c3cnccc3C)c1)CC2`, the negative-log Ki (pKi) (commonly the Ki on a negative log10 scale, so that one unit is a factor of ten) in test [1] is 7.00; in test [2] it was 9.40; in [3], 8.20. For the same molecule, the pIC50 (as a rule, −log10 of the IC50, conventionally taken in molar units) in [4] is 6.70. In test [5], this molecule had an ED50 of 5 mg/kg. In addition, the Selectivity stood at 250 in test [6] and 15 in test [7].
Consider `Cc1cc2c(cc1Cl)N(C(=O)Nc1ccc(Oc3cccnc3C)nc1)CC2` [SB-242084], for which the negative-log IC50 (pIC50) in test [8] is < 4.00. The Selectivity stood at 160 in test [9] and 100 in test [10].
Turning to `COc1cc2c(cc1C(F)(F)F)N(C(=O)Nc1ccc(-c3cccnc3)nc1)CC2`, the pKi in test [1] was < 5.00; in [2] it was 8.30; in [3], 8.00. The pIC50 in [4] was 5.15. For the same molecule, the ED50 result in [11] was “inactive”. The Selectivity in test [6] was > 2000; in test [7] it was 2.
Take `COc1cc2c(cc1C(F)(F)F)N(C(=O)Nc1cncc(-c3ccncc3)c1)CC2`: the figures for the pKi in test [1], in test [2] and in test [3] were 7.20, 9.20 and 8.00, respectively. The negative logarithm of the IC50 (pIC50) in test [4] is 4.30. For the same molecule, the Selectivity in test [6] is 100; in test [7] it was 16.
Take `Cc1cc2c(cc1C(F)(F)F)N(C(=O)Nc1ccc(Oc3cccnc3C)nc1)CC2` [SB-243213]: the pKi in test [1] was 6.80; in test [2], 9.00; in [12], 7.00. Further, the pIC50 was 4.64 in test [13]; < 4.00 in test [14]; < 4.00 in test [8]; < 4.00 in test [15]; < 4.00 in test [16]. The ED50 in test [17] amounted to 0.7 mg/kg. For the same molecule, the Selectivity in test [6] was found to be 160; in test [7], 100.
On to `COc1cc2c(cc1C(F)(F)F)N(C(=O)Nc1cncc(-c3cccnc3)c1)CC2`, for which the pKi was 7.20 in test [1], 9.10 in [2] and 8.00 in test [3]. The Inhibition (in general, the change of the read-out against control, counted positive when it falls) in test [4] worked out at 77%. Moreover, the Selectivity worked out at 80 in [6] and 12 in [7].
`COc1cc2c(cc1C(F)(F)F)N(C(=O)Nc1cccc(-c3cccnc3C)c1)CC2`: the figures for the negative-log Ki (pKi) in [1], in [2] and in test [12] were 6.30, 8.30 and 7.80, respectively. For the same molecule, in test [16], the Inhibition worked out at 2%. The ED50 in test [17] was > 10 mg/kg. For the same molecule, the Selectivity in [6] was found to be 100; in test [7] it was 3.
For `COc1cc2c(cc1C(F)(F)F)N(C(=O)Nc1ccc(-c3ccccc3)nc1)CC2`, the “Log Ki” value in [18], in test [19] and in test [20] was “Insoluble” throughout.
Consider `COc1cc2c(cc1C(F)(F)F)N(C(=O)Nc1ccc(C(C)(C)C)c(-c3cccnc3)c1)CC2`, for which the pKi was 6.00 in [1], 8.50 in test [2] and 7.40 in test [12]. Besides, the ED50 entry in test [21] was “inactive”. The Selectivity came to 320 in [6] and 13 in test [7].
In the case of `COc1cc2c(cc1C(F)(F)F)N(C(=O)Nc1cc(F)cc(-c3cccnc3)c1)CC2`, the pKi in [1] was 6.90; in [2], 9.00; in [12] it was 8.00. Moreover, the pIC50 in test [13] is 4.09; in test [14], 4.68; in test [8], < 4.00; in test [15], 5.05; in [4] it was 4.55. In addition, the ED50 in test [17] amounted to 0.7 mg/kg. In addition, the values for the Selectivity in test [6] and in test [7] were 130 and 10, respectively.
On to `COc1cc2c(cc1C(F)(F)F)N(C(=O)Nc1cncc(-c3ccccc3)c1)CC2`, for which the values for the negative logarithm of the Ki (pKi) in [1], in [2] and in test [3] were 5.80, 8.30 and 7.60, respectively. The molecule also showed a pIC50 in [4] of 5.59. Moreover, the ED50 in [17] is > 20 mg/kg. In addition, the figures for the Selectivity in test [6] and in test [7] were 320 and 5, respectively.
`COc1cc2c(cc1C(F)(F)F)N(C(=O)Nc1ccc(Oc3cccnc3C)nc1)CC2`: the negative logarithm of the Ki (pKi) in [1] was 6.10; in test [2], 9.20; in test [12] it was 7.30. Further, the pIC50 in test [4] was < 4.00. In [17], the ED50 is 2.8 mg/kg. Further, the results for the Selectivity in [9] and in test [10] were 1300 and 80, respectively.
